{"source": "paper PMC5515376", "about": "(Nature, 2016)", "key": {"[1]": {"tested_on": "Salmonella typhimurium strains TA100, TA1535, TA98, TA1537 and Escherichia coli strain WP2uvrA", "assay": "Ames test", "conditions": "in the presence or absence of S9 mix"}, "[2]": {"assay": "Mouse pharmacokinetics assay", "assay_type": "in vivo", "conditions": "CD-1 mice", "method_in_brief": "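Female CD-1 mice received single intravenous and oral doses. Parameters were estimated by non-compartmental analysis.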"}, "[3]": {"conditions": "IV (2.5) mg/kg, separate assay over 72 h"}}, "note": "Marks after values point to notes of the source that are not given here."}
{"smiles": "COc1ccc(NC(=O)N2CCCCN3[C@H](CN(C)C)[C@H](c4ccc(C#Cc5ccccc5)cc4)[C@@H]3C2)cc1", "note": "[BRD7929]", "values": [{"measurement": "Mutagenicity (Ames test)", "setting": "[1]", "result": "non-mutagenic"}, {"measurement": "AUC (estimated)", "setting": "[2]; 25 mg kg^−1 single-dose cure, estimated from pharmacokinetic studies", "result": 27.5, "unit": "µM·h"}, {"measurement": "CL", "setting": "[2]; IV (2.5) mg/kg", "result": 9.9, "unit": "mL/min/kg"}, {"measurement": "MRT0-inf", "setting": "[2]; IV (2.5) mg/kg", "result": 40.5, "unit": "h"}, {"measurement": "Vss", "setting": "[2]; IV (2.5) mg/kg", "result": 24, "unit": "L/kg"}, {"measurement": "AUC0-inf", "setting": "[2]; [3]", "result": 11.2, "unit": "µM·h"}, {"measurement": "CL", "setting": "[2]; [3]", "result": 7.1, "unit": "mL/min/kg"}, {"measurement": "MRT0-inf", "setting": "[2]; [3]", "result": 45, "unit": "h"}, {"measurement": "T1/2", "setting": "[2]; [3]", "result": 32, "unit": "h"}, {"measurement": "Vss", "setting": "[2]; [3]", "result": 19, "unit": "L/kg"}, {"measurement": "AUC0-t", "setting": "[2]; IV (2.5) mg/kg, separate assay, t = 72 h", "result": "9 ^# µM*hr"}, {"measurement": "AUC0-t", "setting": "[2]; IV (2.5) mg/kg, t = 24 h", "result": "3.5 ^¶ µM*hr"}, {"measurement": "Cmax", "setting": "[2]; PO (10) mg/kg", "result": 540, "unit": "nM"}, {"measurement": "Tmax", "setting": "[2]; PO (10) mg/kg", "result": 8, "unit": "h"}, {"measurement": "F", "setting": "[2]; PO (10) mg/kg, based on initial intravenous study at 24 h", "result": "79.5 ^§ %"}, {"measurement": "AUC0-t", "setting": "[2]; PO (10) mg/kg, t = 24 h", "result": "11 ^¶ µM*hr"}]}
